Source: ChEMBL document CHEMBL2086312, “Synthesis and biological evaluation of new 5-benzylated 4-oxo-3,4-dihydro-5H-pyridazino[4,5-b]indoles as PI3Kα inhibitors” (Eur J Med Chem, 2012)

Key:
Caco-2 [1] = assay: Antiproliferative activity against human Caco2 cells incubated for 48 hrs by […] dye staining based assay; assay type: functional, cell-based; conditions: Caco-2, 48 h
In short: (§1)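 After 24 h attachment, they were exposed 48 h to increasing concentrations of 0.1 to 25. Cells were then fixed in cold 90% ethanol/5% acetic acid, nuclei were Hoechst-stained, and nuclei were counted by automated imaging.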

NCI-H727 [2] = assay: Antiproliferative activity against human NCI-H727 cells incubated for 48 hrs by […] dye staining based assay; assay type: functional, cell-based; conditions: NCI-H727, 48 h
In short: as §1, with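 “Cells were grown per ECACC recommendations and seeded in triplicate at 2 × 10³ (HCT-116) or 4 × 10³ (other lines) per well. After” for “After”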

Huh-7 [3] = assay: Antiproliferative activity against human HuH7 cells incubated for 48 hrs by […] dye staining based assay; assay type: functional, cell-based; conditions: Huh-7, 48 h; in short: as §1
[4] = Antiproliferative activity against human Skin fibroblasts incubated for 48 hrs by […] dye staining based assay; conditions: Skin fibroblast
In short: as §1, with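 “Cells were grown per ECACC recommendations and seeded in triplicate at 2 × 10³ (HCT-116) or 4 × 10³ (other lines) per well. After” for “After”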

MDA-MB-231 = assay: Antiproliferative activity against human MDA-MB-231 cells incubated for 48 hrs by […] dye staining based assay; assay type: functional, cell-based; conditions: MDA-MB-231, 48 h; in short: as §1
PC-3 [5] = assay: Antiproliferative activity against human PC3 cells incubated for 48 hrs by […] dye staining based assay; assay type: functional, cell-based; conditions: PC-3, 48 h
In short: as §1, with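 “Cells were grown per ECACC recommendations and seeded in triplicate at 2 × 10³ (HCT-116) or 4 × 10³ (other lines) per well. After” for “After”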

HCT-116 = assay: Antiproliferative activity against human HCT116 cells incubated for 48 hrs by […] dye staining based assay; assay type: functional, cell-based; conditions: HCT-116, 48 h
In short: as §1, with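 “Cells were grown per ECACC recommendations and seeded in triplicate at 2 × 10³ (HCT-116) or 4 × 10³ (other lines) per well. After” for “After”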

[6] = molecular target: Cyclin-dependent kinase 5/CDK5 activator 1 (Homo sapiens, UniProt Q00535); assay: Inhibition of human recombinant CDK5/P25 using myelin basic protein substrate; assay type: protein-complex assay
[7] = molecular target: PI3-kinase p110-alpha/p85-alpha (Homo sapiens, UniProt P42336); assay: Inhibition of PI3K p110alpha/p85alpha by fluorescence based immunoassay; assay type: protein-complex assay
In short: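 ADAPTA TR-FRET ADP-detection kinase assay. Detection used 6 nM Eu-anti-ADP antibody, 12 nM Alexa647-ADP tracer and 30 mM EDTA for 30 min. Read-out was excitation 340 nm with 665/615 nm emission ratio, converted to % conversion via an ATP–ADP titration curve.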

[8] = molecular target: Dual specificity tyrosine-phosphorylation-regulated kinase 1A (Rattus norvegicus, UniProt Q63470); assay: Inhibition of rat recombinant GST-tagged DYRK1A expressed in Escherichia coli using myelin basic protein substrate
[9] = molecular target: Phosphatidylinositol 4,5-bisphosphate 3-kinase catalytic subunit gamma isoform (Homo sapiens, UniProt P48736); assay: Inhibition of PI3K p110gamma by fluorescence based immunoassay
[10] = Antiproliferative activity against human Skin fibroblasts assessed as cell diminution incubated for 48 hrs by […] dye staining based assay; conditions: skin fibroblast
In short: as §1, with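 “Cells were grown per ECACC recommendations and seeded in triplicate at 2 × 10³ (HCT-116) or 4 × 10³ (other lines) per well. After” for “After”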

PC-3 [11] = assay: Antiproliferative activity against human PC3 cells assessed as cell diminution incubated for 48 hrs by […] dye staining based assay; assay type: functional
In short: as §1, with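 “Cells were grown per ECACC recommendations and seeded in triplicate at 2 × 10³ (HCT-116) or 4 × 10³ (other lines) per well. After” for “After”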

Caco-2 [12] = assay: Antiproliferative activity against human Caco2 cells assessed as cell diminution incubated for 48 hrs by […] dye staining based assay; assay type: functional
In short: as §1, with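 “Cells were grown per ECACC recommendations and seeded in triplicate at 2 × 10³ (HCT-116) or 4 × 10³ (other lines) per well. After” for “After”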

NCI-H727 [13] = assay: Antiproliferative activity against human NCI-H727 cells assessed as cell diminution incubated for 48 hrs by […] dye staining based assay; assay type: functional
In short: as §1, with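 “Cells were grown per ECACC recommendations and seeded in triplicate at 2 × 10³ (HCT-116) or 4 × 10³ (other lines) per well. After” for “After”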

Huh-7 [14] = assay: Antiproliferative activity against human HuH7 cells assessed as cell diminution incubated for 48 hrs by […] dye staining based assay; assay type: functional
In short: as §1, with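 “Cells were grown per ECACC recommendations and seeded in triplicate at 2 × 10³ (HCT-116) or 4 × 10³ (other lines) per well. After” for “After”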

Phosphatidylinositol 4,5-bisphosphate 3-kinase catalytic subunit gamma isoform, sequence (P48736 whole entry, looked up, canonical isoform): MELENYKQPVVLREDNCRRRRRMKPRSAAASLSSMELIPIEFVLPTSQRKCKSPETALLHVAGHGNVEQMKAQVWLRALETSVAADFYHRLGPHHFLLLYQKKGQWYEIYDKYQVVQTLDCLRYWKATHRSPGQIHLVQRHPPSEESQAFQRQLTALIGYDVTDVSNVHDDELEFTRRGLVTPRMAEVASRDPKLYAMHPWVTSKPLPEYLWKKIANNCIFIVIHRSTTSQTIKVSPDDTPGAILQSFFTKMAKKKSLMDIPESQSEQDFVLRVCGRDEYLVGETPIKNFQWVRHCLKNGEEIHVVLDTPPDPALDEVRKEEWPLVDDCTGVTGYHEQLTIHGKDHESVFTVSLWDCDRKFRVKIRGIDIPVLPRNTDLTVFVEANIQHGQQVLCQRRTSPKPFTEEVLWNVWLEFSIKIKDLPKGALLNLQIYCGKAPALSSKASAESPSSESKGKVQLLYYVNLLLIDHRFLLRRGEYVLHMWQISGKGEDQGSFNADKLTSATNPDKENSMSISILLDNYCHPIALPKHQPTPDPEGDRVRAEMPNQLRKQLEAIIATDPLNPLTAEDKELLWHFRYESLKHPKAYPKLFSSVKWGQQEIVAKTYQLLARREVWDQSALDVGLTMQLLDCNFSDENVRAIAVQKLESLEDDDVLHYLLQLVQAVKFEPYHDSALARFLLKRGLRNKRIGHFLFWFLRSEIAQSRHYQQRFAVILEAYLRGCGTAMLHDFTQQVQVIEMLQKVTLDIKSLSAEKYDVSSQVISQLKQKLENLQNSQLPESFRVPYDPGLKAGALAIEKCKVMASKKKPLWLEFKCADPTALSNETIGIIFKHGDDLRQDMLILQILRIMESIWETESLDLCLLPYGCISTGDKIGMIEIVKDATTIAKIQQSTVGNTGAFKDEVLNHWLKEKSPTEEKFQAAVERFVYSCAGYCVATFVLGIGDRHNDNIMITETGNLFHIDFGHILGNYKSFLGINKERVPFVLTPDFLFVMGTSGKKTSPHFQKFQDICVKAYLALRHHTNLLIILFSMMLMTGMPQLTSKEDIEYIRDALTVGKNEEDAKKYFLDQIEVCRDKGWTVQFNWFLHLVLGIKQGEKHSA
PI3-kinase p110-alpha/p85-alpha, sequence (P27986 whole entry): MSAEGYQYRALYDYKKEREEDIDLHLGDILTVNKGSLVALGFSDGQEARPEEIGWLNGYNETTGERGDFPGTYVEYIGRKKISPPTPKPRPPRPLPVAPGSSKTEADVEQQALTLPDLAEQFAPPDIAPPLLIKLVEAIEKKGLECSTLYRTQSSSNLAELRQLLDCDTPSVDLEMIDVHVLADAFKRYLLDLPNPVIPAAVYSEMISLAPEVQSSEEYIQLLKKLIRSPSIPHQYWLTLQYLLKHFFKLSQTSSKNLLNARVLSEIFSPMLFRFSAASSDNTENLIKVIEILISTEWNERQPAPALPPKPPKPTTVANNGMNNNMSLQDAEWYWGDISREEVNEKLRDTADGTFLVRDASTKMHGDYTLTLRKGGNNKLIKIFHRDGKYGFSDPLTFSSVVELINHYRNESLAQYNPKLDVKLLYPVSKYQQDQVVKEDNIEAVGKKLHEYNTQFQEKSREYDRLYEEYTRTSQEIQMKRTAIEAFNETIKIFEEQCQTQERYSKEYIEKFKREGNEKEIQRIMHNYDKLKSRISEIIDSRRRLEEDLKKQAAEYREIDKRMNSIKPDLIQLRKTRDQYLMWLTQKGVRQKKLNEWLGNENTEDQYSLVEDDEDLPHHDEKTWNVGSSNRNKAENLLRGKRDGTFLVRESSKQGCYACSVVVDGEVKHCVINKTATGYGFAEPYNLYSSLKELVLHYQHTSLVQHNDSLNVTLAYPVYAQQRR
PI3-kinase p110-alpha/p85-alpha, sequence (P42336 whole entry): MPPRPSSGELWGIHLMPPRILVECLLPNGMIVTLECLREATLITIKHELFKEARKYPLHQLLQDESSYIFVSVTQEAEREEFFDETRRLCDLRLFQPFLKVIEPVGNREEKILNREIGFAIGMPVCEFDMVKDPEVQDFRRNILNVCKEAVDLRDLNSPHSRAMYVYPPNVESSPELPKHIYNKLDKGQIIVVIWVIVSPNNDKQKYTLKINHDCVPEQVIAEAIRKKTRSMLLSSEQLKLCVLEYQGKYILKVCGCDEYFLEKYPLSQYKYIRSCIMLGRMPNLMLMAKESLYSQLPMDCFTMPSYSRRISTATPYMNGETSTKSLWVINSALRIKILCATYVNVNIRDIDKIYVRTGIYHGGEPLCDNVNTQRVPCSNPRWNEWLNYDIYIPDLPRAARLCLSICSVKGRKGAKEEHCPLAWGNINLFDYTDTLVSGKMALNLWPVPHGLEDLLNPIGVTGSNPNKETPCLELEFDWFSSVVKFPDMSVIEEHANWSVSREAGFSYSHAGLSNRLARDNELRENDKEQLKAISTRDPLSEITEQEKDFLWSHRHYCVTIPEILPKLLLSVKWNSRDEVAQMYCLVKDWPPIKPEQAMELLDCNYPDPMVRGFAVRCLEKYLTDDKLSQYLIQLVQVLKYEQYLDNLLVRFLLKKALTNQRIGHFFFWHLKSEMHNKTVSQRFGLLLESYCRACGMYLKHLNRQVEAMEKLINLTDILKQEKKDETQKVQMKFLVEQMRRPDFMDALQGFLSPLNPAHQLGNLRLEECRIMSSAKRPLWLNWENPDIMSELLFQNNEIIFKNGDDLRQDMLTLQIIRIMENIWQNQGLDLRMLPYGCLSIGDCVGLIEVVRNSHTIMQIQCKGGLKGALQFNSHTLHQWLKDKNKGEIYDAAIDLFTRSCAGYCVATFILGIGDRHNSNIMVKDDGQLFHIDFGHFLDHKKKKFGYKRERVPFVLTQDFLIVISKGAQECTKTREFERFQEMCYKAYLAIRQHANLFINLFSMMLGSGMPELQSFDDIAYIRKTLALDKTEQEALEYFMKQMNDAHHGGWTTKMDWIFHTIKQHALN
Cyclin-dependent kinase 5/CDK5 activator 1, sequence (Q00535 whole entry): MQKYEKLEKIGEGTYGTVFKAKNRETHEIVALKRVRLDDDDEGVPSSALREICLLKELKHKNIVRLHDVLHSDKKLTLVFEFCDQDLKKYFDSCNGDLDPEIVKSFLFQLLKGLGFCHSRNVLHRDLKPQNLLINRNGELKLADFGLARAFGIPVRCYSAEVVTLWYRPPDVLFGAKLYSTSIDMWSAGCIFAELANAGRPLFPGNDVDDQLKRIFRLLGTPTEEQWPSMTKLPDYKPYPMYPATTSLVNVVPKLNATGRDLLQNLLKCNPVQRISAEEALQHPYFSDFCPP
Cyclin-dependent kinase 5/CDK5 activator 1, sequence (Q15078 whole entry, further chain): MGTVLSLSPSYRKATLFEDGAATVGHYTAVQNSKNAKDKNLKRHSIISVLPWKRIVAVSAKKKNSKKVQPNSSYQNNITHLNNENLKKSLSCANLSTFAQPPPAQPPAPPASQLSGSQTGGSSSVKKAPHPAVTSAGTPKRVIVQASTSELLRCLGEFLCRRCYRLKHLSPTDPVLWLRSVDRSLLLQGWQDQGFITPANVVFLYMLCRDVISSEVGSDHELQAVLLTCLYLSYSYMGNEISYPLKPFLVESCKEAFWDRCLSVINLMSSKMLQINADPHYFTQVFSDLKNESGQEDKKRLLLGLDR

Row | Structure (SMILES) | IC50 (Caco-2 [1]) [µM] | IC50 (NCI-H727 [2]) [µM] | IC50 (Huh-7 [3]) [µM] | IC50 (MDA-MB-231) [µM] | IC50 (PC-3 [5]) [µM] | IC50 (HCT-116) [µM] | IC50 [6] [µM] | IC50 [7] [µM] | IC50 [8] [µM] | IC50 [9] [µM] | IC50 [4] [µM] | Activity [10] [%] | Activity (PC-3 [11]) [%] | Activity (Caco-2 [12]) [%] | Activity (NCI-H727 [13]) [%] | Activity (Huh-7 [14]) [%]
1 | Cc1n[nH]c(=O)c2[nH]c3ccc(Br)cc3c12 | 2 | 3 | 1.5 | 6 | 3 | 5 |  |  |  |  | 8 |  |  |  |  | 
2 | Cc1n[nH]c(=O)c2[nH]c3ccc(F)cc3c12 | 4 | 2 | 1.5 | 4 | 3 | 5 | > 10 | > 10 | 5.6 |  | 10 |  |  |  |  | 
3 | Cc1n[nH]c(=O)c2c1c1cc(Br)ccc1n2Cc1ccc([N+](=O)[O-])cc1 | 2 | 1 | 1 | 4 | 1.5 | 2 | > 10 | 6 | > 10 | > 10 | 2 |  |  |  |  | 
4 | Cc1n[nH]c(=O)c2c1c1cc(Br)ccc1n2Cc1cccc([N+](=O)[O-])c1 | 3 | 4 | 2 | 5 | 5 | 4 | > 10 | 5.1 | > 10 | 4.1 | 5 |  |  |  |  | 
5 | Cc1n[nH]c(=O)c2c1c1cc(Br)ccc1n2Cc1cccc(C#N)c1 | 2 | 4 | 2 | 4 | 2.5 | 5 | > 10 | 0.091 | > 10 | 0.295 | 4 |  |  |  |  | 
6 | COc1cccc(Cn2c3ccc(Br)cc3c3c(C)n[nH]c(=O)c32)c1 | 2 | 5 | 2 | 4 | 2 | 2 | > 10 | 1.5 | > 10 | 2.2 | 3 |  |  |  |  | 
7 | Cc1n[nH]c(=O)c2c1c1cc(F)ccc1n2Cc1ccc([N+](=O)[O-])cc1 | 2 | 5 | 5 | 2 | 0.6 | 5 | > 10 | > 10 | > 10 |  | > 25 |  |  |  |  | 
8 | Cc1n[nH]c(=O)c2c1c1cc(F)ccc1n2Cc1cccc([N+](=O)[O-])c1 | 2 | 6 | 3 | 0.8 | 0.7 | 4 | > 10 | > 10 | > 10 |  | > 25 |  |  |  |  | 
9 | Cc1n[nH]c(=O)c2c1c1cc(F)ccc1n2Cc1ccc(C#N)cc1 | 2 | 4 | 3 | 1.5 | 1 | 5 | > 10 | > 10 | > 10 |  | > 25 |  |  |  |  | 
10 | Cc1n[nH]c(=O)c2c1c1cc(F)ccc1n2Cc1cccc(C#N)c1 | 2 | 6 | 3 | 12 | 4 | 6 | > 10 | 5 | > 10 |  | 8 |  |  |  |  | 
11 | COc1ccc(Cn2c3ccc(F)cc3c3c(C)n[nH]c(=O)c32)cc1 | 2 | 3 | 1 | 2 | 2.5 | 2 | > 10 | 4.2 | > 10 |  | 5 |  |  |  |  | 
12 | COc1ccc2c(c1)c1c(C)n[nH]c(=O)c1n2Cc1cccc([N+](=O)[O-])c1 | 5 | 4 | 1.5 | 4 | 2.5 | 4 | > 10 | 1.8 | > 10 |  | 2 | 50 | 50 | 50 |  | 
13 | COc1ccc(Cn2c3ccc(OC)cc3c3c(C)n[nH]c(=O)c32)cc1 |  |  |  |  |  |  | > 10 | > 10 | > 10 |  |  |  |  |  |  | 
14 | COc1cccc(Cn2c3ccc(OC)cc3c3c(C)n[nH]c(=O)c32)c1 | 2 | 3 | 1 | 3 | 2.5 | 2 | > 10 | 6.3 | > 10 |  | 1 |  |  |  |  | 
15 | Oc1cccc(-c2nc(N3CCOCC3)c3oc4ncccc4c3n2)c1 [PI-103] | 0.9 | 3 | 1.5 | 15 | 1.5 | 1 |  |  |  |  | 1.5 | 30 |  |  | 30 | 40
16 | CC[C@H](CO)Nc1nc(NCc2ccccc2)c2ncn(C(C)C)c2n1 [SELICICLIB] |  | 20 |  |  | 10 | 7 |  |  |  |  | > 25 |  |  |  |  | 

Second part, led by results:

Row | IC50 (Caco-2 [1]) [µM] | IC50 (NCI-H727 [2]) [µM] | IC50 (Huh-7 [3]) [µM] | IC50 (MDA-MB-231) [µM] | IC50 (PC-3 [5]) [µM] | IC50 (HCT-116) [µM] | IC50 [6] [µM] | IC50 [7] [µM] | IC50 [8] [µM] | IC50 [9] [µM] | Structure (SMILES) | IC50 [4] [µM] | Activity [10] [%] | Activity (PC-3 [11]) [%] | Activity (Caco-2 [12]) [%] | Activity (NCI-H727 [13]) [%] | Activity (Huh-7 [14]) [%]
17 | 8 | 5 | 3 | 5 | 7 | 15 | > 10 | > 10 | 5 |  | COc1ccc2[nH]c3c(=O)[nH]nc(C)c3c2c1 | 20 |  |  |  |  | 
18 | 2 | 3 | 2 | 4 | 2 | 2 | > 10 | 1.9 | > 10 | > 10 | Cc1n[nH]c(=O)c2c1c1cc(Br)ccc1n2Cc1ccc(C#N)cc1 | 2 |  |  |  |  | 
19 | 2 | 5 | 1.5 | 5 | 2.5 | 4 | > 10 | 1.5 | > 10 | 5.2 | COc1ccc(Cn2c3ccc(Br)cc3c3c(C)n[nH]c(=O)c32)cc1 | 4 |  |  |  |  | 
20 | 2 | 2 | 1.5 | 0.9 | 0.4 | 4 | > 10 | > 10 | > 10 |  | COc1cccc(Cn2c3ccc(F)cc3c3c(C)n[nH]c(=O)c32)c1 | > 25 |  |  |  |  | 
21 | 5 | 2.5 | 3 | 2 | 3 | 5 | > 10 | 2.6 | > 10 |  | COc1ccc2c(c1)c1c(C)n[nH]c(=O)c1n2Cc1ccc([N+](=O)[O-])cc1 | 4 |  |  |  |  | 
22 | 6 | 2 | 2 | 2 | 2 | 4 | > 10 | 2.9 | > 10 |  | COc1ccc2c(c1)c1c(C)n[nH]c(=O)c1n2Cc1ccc(C#N)cc1 | 5 |  | 50 |  |  | 
23 | 3 | 4 | 2 | 3 | 2 | 5 | > 10 | 3.3 | > 10 |  | COc1ccc2c(c1)c1c(C)n[nH]c(=O)c1n2Cc1cccc(C#N)c1 | 5 |  |  |  |  | 
